Activity calls are given as the source filed them. The rule behind the calls is not given here.
Legend:
Mus musculus [1] = experiment: Analgesic activity mouse at 20 to 40 mg/kg, sc by Eddy hot-plate assay; type: functional, organism-based
Method in brief: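 Mouse analgesia by the Eddy hot-plate assay with subcutaneous injection. The ED50 is expressed with 95% SE limits.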

Rhesus monkey [2] = experiment: Toxicity in monkey at 16 mg/kg; type: organism-based, Macaca mulatta; set-up: dose 16 mg/kg; conditions: in vivo
Mus musculus [3] = experiment: Toxicity in mouse at 16 mg/kg, sc; type: organism-based; set-up: dose 16 mg/kg, route subcutaneous; conditions: in vivo
Mus musculus [4] = experiment: Analgesic activity in sc dosed mouse by Eddy hot-plate assay; type: functional
Rhesus monkey [5] = experiment: Physical dependence capacity in monkey assessed as precipitation of morphine withdrawal syndrome at 0.5 to 16 mg/kg; type: ADME, organism-based, Macaca mulatta; set-up: dose 0.5-16 mg/kg; conditions: in vivo
Mus musculus [6] = experiment: Analgesic activity in sc dosed mouse by Nilsen assay; type: functional
Rhesus monkey [7] = experiment: Toxicity in monkey assessed as myoclonic jerks at 6 mg/kg, sc; type: organism-based, Macaca mulatta; set-up: dose 6 mg/kg, route subcutaneous; conditions: in vivo
Mus musculus [8] = experiment: Analgesic activity in po dosed mouse by Nilsen assay; type: functional
Method in brief: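 Mouse analgesia by the Nilsen test with oral dosing. The ED50 is reported in mg/kg with confidence limits in parentheses.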

Rhesus monkey [9] = experiment: Toxicity in monkey assessed as piloerection at 10 mg/kg for 1 to 2 hrs; type: organism-based, Macaca mulatta; set-up: dose 10 mg/kg; conditions: in vivo
Rhesus monkey [10] = experiment: Toxicity in monkey assessed as increase spontaneous movement at 10 mg/kg for 1 to 2 hrs; type: organism-based, Macaca mulatta; set-up: dose 10 mg/kg; conditions: in vivo
Rhesus monkey [11] = experiment: Physical dependence capacity in monkey assessed as precipitation of morphine-induced abstinence at 10 mg/kg; type: ADME, organism-based, Macaca mulatta; set-up: dose 10 mg/kg; conditions: in vivo
Rhesus monkey [12] = experiment: Physical dependence capacity in monkey assessed as precipitation of morphine withdrawal syndrome at 5 to 10 mg/kg; type: ADME, organism-based, Macaca mulatta; set-up: dose 5-10 mg/kg; conditions: in vivo
Rhesus monkey [13] = experiment: Toxicity in monkey assessed as irritable behavior at 10 mg/kg for 1 to 2 hrs; type: organism-based, Macaca mulatta; set-up: dose 10 mg/kg; conditions: in vivo
Mus musculus [14] = experiment: Toxicity in mouse at 20 to 40 mg/kg, sc; type: organism-based; set-up: dose 20-40 mg/kg, route subcutaneous; conditions: in vivo
Rhesus monkey [15] = experiment: Toxicity in monkey assessed as restlessness at 10 mg/kg for 1 to 2 hrs; type: organism-based, Macaca mulatta; set-up: dose 10 mg/kg; conditions: in vivo
Rhesus monkey [16] = experiment: Physical dependence capacity in monkey assessed as single dose suppression of morphine withdrawal syndrome at 5 to 10 mg/kg; type: ADME, organism-based, Macaca mulatta; set-up: dose 5-10 mg/kg; conditions: in vivo
Rhesus monkey [17] = experiment: Toxicity in monkey assessed as apprehensive behavior at 10 mg/kg for 1 to 2 hrs; type: organism-based, Macaca mulatta; set-up: dose 10 mg/kg; conditions: in vivo
Rhesus monkey [18] = experiment: Toxicity in monkey assessed as pupil dilation at 10 mg/kg for 1 to 2 hrs; type: organism-based, Macaca mulatta; set-up: dose 10 mg/kg; conditions: in vivo
Rhesus monkey [19] = experiment: Toxicity in monkey at 0.5 to 16 mg/kg; type: organism-based, Macaca mulatta; set-up: dose 0.5-16 mg/kg; conditions: in vivo
Rhesus monkey [20] = experiment: Toxicity in monkey assessed as muscle rigidity at 10 mg/kg for 1 to 2 hrs; type: organism-based, Macaca mulatta, Muscle tissue; set-up: dose 10 mg/kg; conditions: in vivo
Rhesus monkey [21] = experiment: Toxicity in monkey assessed as tremors at 10 mg/kg for 1 to 2 hrs; type: organism-based, Macaca mulatta; set-up: dose 10 mg/kg; conditions: in vivo
Rhesus monkey [22] = experiment: Physical dependence capacity in monkey assessed as single dose suppression of morphine withdrawal syndrome at 0.5 to 16 mg/kg; type: ADME, organism-based, Macaca mulatta; set-up: dose 0.5-16 mg/kg; conditions: in vivo
Rhesus monkey [23] = experiment: Physical dependence capacity in monkey assessed as precipitation of morphine-induced abstinence at 0.5 to 16 mg/kg; type: ADME, organism-based, Macaca mulatta; set-up: dose 0.5-16 mg/kg; conditions: in vivo
Rhesus monkey [24] = experiment: Toxicity in monkey assessed as head tremor at 10 mg/kg; type: organism-based, Macaca mulatta; set-up: dose 10 mg/kg; conditions: in vivo
Mus musculus [25] = experiment: Toxicity in mouse at 50 mg/kg, sc; type: organism-based; set-up: dose 50 mg/kg, route subcutaneous; conditions: in vivo
Rhesus monkey [26] = experiment: Toxicity in monkey assessed as severe retching at 1 to 4 mg/kg for 24 hrs; type: organism-based, Macaca mulatta; set-up: dose 1-4 mg/kg; conditions: in vivo
Rhesus monkey [27] = experiment: Toxicity in monkey assessed as depression at 1 to 16 mg/kg for 24 hrs; type: organism-based, Macaca mulatta; set-up: dose 1-16 mg/kg; conditions: in vivo
Rhesus monkey [28] = experiment: Physical dependence capacity in monkey assessed as single dose suppression of morphine withdrawal syndrome at 2.5 to 10 mg/kg; type: ADME, organism-based, Macaca mulatta; set-up: dose 2.5-10 mg/kg; conditions: in vivo
Rhesus monkey [29] = experiment: Toxicity in monkey assessed as vomiting at 1 to 4 mg/kg for 24 hrs; type: organism-based, Macaca mulatta; set-up: dose 1-4 mg/kg; conditions: in vivo
Rhesus monkey [30] = experiment: Physical dependence capacity in monkey assessed as single dose suppression of morphine withdrawal syndrome at 1 to 16 mg/kg; type: ADME, organism-based, Macaca mulatta; set-up: dose 1-16 mg/kg; conditions: in vivo
Rhesus monkey [31] = experiment: Toxicity in monkey assessed as gazing behavior at 10 mg/kg; type: organism-based, Macaca mulatta; set-up: dose 10 mg/kg; conditions: in vivo
[32] = Mus musculus, sc, read-out: ED50

**Q.** With CCC[C@H]1[C@H]2Cc3ccc(O)cc3[C@]1(C)CCN2C [listing 1 of 2 here] as the compound, how does the Activity (Mus musculus [1]) read?
**A.** inactive

**Q.** For CCC[C@@H]1[C@H]2Cc3ccc(O)cc3[C@]1(C)CCN2C.Cl (racemic), which Activity (Rhesus monkey [2]) is on record?
**A.** Non-toxic

**Q.** And the Activity (Mus musculus [3])?
**A.** Non-toxic

**Q.** And the ED50 (Mus musculus [4])?
**A.** 0.64 mg/kg

**Q.** And the Activity (Rhesus monkey [5])?
**A.** Non-toxic

**Q.** What about the ED50 (Mus musculus [6]; [32]) of the same compound?
**A.** 0.35 mg/kg

**Q.** For CCC[C@H]1[C@H]2Cc3ccc(O)cc3[C@]1(C)CCN2C [listing 2 of 2 here], which ED50 (Mus musculus [4]; [32]) is on record?
**A.** 1.61 mg/kg

**Q.** And the Activity (Rhesus monkey [7])?
**A.** Toxic

**Q.** What about the ED50 (Mus musculus [6]; [32]) of the same compound?
**A.** 1.8 mg/kg

**Q.** Which ED50 (Mus musculus [8]) does the source give for COc1ccc2c3c1O[C@H]1[C@@H](O)C=C[C@H]4[C@@H](C2)N(C)CC[C@@]341 [CODEINE] here?
**A.** 21.4 mg/kg

**Q.** CN1CC[C@]23c4c5ccc(O)c4O[C@H]2[C@@H](O)C=C[C@H]3[C@H]1C5.Cl [MORPHINE HYDROCHLORIDE] was tested. Which ED50 (Mus musculus [4]; [32]) did it give?
**A.** 1.2 mg/kg

**Q.** And the ED50 (Mus musculus [6]; [32])?
**A.** 0.8 mg/kg

**Q.** Which ED50 (Mus musculus [4]; [32]) does the source give for CCC[C@H]1[C@H]2Cc3ccc(O)cc3[C@]1(C)CCN2C.O=C(O)C(O)c1ccccc1 here?
**A.** 1.1 mg/kg

**Q.** And the Activity (Rhesus monkey [9])?
**A.** Toxic

**Q.** What about the Activity (Rhesus monkey [10]) of the same compound?
**A.** Toxic

**Q.** What about the Activity (Rhesus monkey [11]) of the same compound?
**A.** Non-toxic

**Q.** And the Activity (Rhesus monkey [12])?
**A.** Non-toxic

**Q.** What about the Activity (Rhesus monkey [13]) of the same compound?
**A.** Toxic

**Q.** What about the Activity (Mus musculus [14]) of the same compound?
**A.** Toxic

**Q.** What about the Activity (Rhesus monkey [15]) of the same compound?
**A.** Toxic

**Q.** What about the Activity (Rhesus monkey [16]) of the same compound?
**A.** Non-toxic

**Q.** And the Activity (Rhesus monkey [17])?
**A.** Toxic

**Q.** What about the Activity (Rhesus monkey [18]) of the same compound?
**A.** Toxic

**Q.** What about the Activity (Rhesus monkey [19]) of the same compound?
**A.** Non-toxic

**Q.** What about the ED50 (Mus musculus [6]; [32]) of the same compound?
**A.** 1.2 mg/kg

**Q.** What about the Activity (Rhesus monkey [20]) of the same compound?
**A.** Toxic

**Q.** And the Activity (Rhesus monkey [21])?
**A.** Toxic

**Q.** And the Activity (Rhesus monkey [22])?
**A.** Non-toxic

**Q.** What about the Activity (Rhesus monkey [23]) of the same compound?
**A.** Non-toxic

**Q.** Which ED50 (Mus musculus [4]; [32]) does the source give for C=CCN1CC[C@]23c4c5ccc(O)c4O[C@H]2[C@@H](O)C=C[C@H]3[C@H]1C5.Cl [NALORPHINE HYDROCHLORIDE] here?
**A.** 36.4 mg/kg

**Q.** And the ED50 (Mus musculus [6]; [32])?
**A.** 4.8 mg/kg

**Q.** How did the ED50 (Mus musculus [8]) turn out when COc1ccc2c3c1O[C@H]1C(=O)CC[C@@]4(O)[C@@H](C2)N(C)CC[C@]314 [OXYCODONE] was run?
**A.** 1.3 mg/kg

**Q.** CCC[C@@H]1[C@H]2Cc3ccc(O)cc3[C@]1(C)CCN2C.Cl was tested. Which Activity (Rhesus monkey [24]) did it give?
**A.** Toxic

**Q.** What about the Activity (Mus musculus [25]) of the same compound?
**A.** Toxic

**Q.** What about the Activity (Rhesus monkey [26]) of the same compound?
**A.** Toxic

**Q.** What about the ED50 (Mus musculus [4]) of the same compound?
**A.** 0.3 mg/kg

**Q.** And the Activity (Rhesus monkey [27])?
**A.** Toxic

**Q.** What about the Activity (Rhesus monkey [28]) of the same compound?
**A.** Non-toxic

**Q.** And the Activity (Rhesus monkey [29])?
**A.** Toxic

**Q.** And the ED50 (Mus musculus [6])?
**A.** 0.35 mg/kg

**Q.** What about the Activity (Rhesus monkey [30]) of the same compound?
**A.** Toxic

**Q.** And the Activity (Rhesus monkey [31])?
**A.** Toxic

**Q.** What about the ED50 (Mus musculus [8]) of the same compound?
**A.** 7.26 mg/kg

Reference: ChEMBL document CHEMBL3272274, “Optical resolution of (+/-)-2,5-dimethyl-2'-hydroxy-9alpha- and -9beta-propyl-6,7-benzomorphans and their pharmacological properties” (J Med Chem, 1976)
